# Bioassay records: PubChem BioAssay, Broad Institute
# Only some compounds are listed: those with a hit (about 1.9% of all), similar ones and a draw of the others.
# SR-BI uptake up: enhances SR-BI lipid uptake from DiI-HDL; hit rate 0.096% among 320,000; AID 504775; activation, % at 12.5 µM; CHO ldlA[mSR-BI] cells, DiI-HDL uptake fluorescence, 3 h; 100 = double the neutral-control signal;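 active means mean replicate activation of at least 60% and every replicate at or above 60%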;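 further: 0% = median plate neutral-control signal and 100% = twice that signal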
#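 Test system: SR-BI-overexpressing, LDLR-lacking CHO cells; Also added: labelled HDL, 10 µg/mL; Measured by: bottom-read cell fluorescence after medium removal, ex 550/em 595 nm; Timing: 3 h uptake period with compound, 37 °C; Buffer or medium: F12, 0.5% BSA, 25 mM HEPES; Doses: single compound concentration, delivered by pin transfer.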
# SR-BI DiI inh: blocks mouse SR-BI lipid uptake from DiI-HDL; Q61009; ldlA[mSR-BI] CHO cells, DiI-HDL uptake fluorescence, 3 h; inhibition, % at 12.5 µM; hit rate 0.96% among 320,000; AID 488896;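 active means mean replicate inhibition of at least 70% and a set share of replicates each scoring 70 or more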;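 further: 0% = median of neutral control wells and 100% = median of positive control wells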
# Target sequence (Q61009 whole entry, looked up): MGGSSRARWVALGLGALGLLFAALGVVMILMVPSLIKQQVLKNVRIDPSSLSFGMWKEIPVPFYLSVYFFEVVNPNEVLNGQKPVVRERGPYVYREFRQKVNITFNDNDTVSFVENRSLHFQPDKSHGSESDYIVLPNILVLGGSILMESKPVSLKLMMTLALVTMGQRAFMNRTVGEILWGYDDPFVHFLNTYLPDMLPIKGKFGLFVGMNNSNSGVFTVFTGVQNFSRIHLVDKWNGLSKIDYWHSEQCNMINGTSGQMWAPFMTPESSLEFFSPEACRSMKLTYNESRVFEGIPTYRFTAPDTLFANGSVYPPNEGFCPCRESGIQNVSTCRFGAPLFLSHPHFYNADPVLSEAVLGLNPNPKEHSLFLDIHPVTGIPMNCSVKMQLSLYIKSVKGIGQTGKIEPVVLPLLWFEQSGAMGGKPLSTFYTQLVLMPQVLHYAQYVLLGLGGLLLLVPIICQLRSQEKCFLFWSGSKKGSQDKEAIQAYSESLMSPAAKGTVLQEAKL
# Glyco luc inh: N-linked glycosylation inhibition | D54 ERlucT glycosylation luciferase reporter, 24 h; percent of 100 nM tunicamycin response | reporter increase, % at 12.5 µM | hit rate 0.23% among 360,000 | AID 588692;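 active means mean luciferase reporter signal, scaled so untreated is 0 and the glycosylation-blocking control 100, at or above a set limit in every replicate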;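 further: luciferase carries N-glycosylation sites so blocking glycosylation raises the light; 0% = median of neutral control wells and 100% = median of 100 nM tunicamycin wells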
# PglD inh: PglD (C. jejuni) enzyme inhibition; purified PglD enzyme, DTNB colorimetric CoA detection; hit rate 0.098% among 360,000; inhibition, % at 12.5 µM; in the data active means inhibition above about 16%, passing the limit was not always enough
# HIV Env fusion: inhibitors of HIV Env-mediated cell fusion. HeLa-JRFL Env/CEM21 cell fusion, luciferase. inhibition, % at 12.3 µM. AID 651610. hit rate 1.1% among 360,000;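 active means mean replicate inhibition score of at least 50 and every replicate individually at or above 50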;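 further: 0% = plate neutral controls and 100% = maraviroc near 300 nM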
# Rtt109 HAT inh: C. albicans Rtt109 histone acetyltransferase inhibition; Q5AAJ8; purified Rtt109/Vps75, ThioGlo CoA-SH fluorescence, 4 h; inhibition, % at 34.9 µM; hit rate 0.16% among 330,000; AID 540336;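 active means inhibition of at least 50% in every replicate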
# An asterisk follows results filed as active; ? = inconclusive; nt = not tested or not shown; [ ] = another dose, or the depositor's remark.
SMILES,SR-BI uptake up,SR-BI DiI inh,Glyco luc inh,PglD inh,HIV Env fusion,Rtt109 HAT inh
CCOC(=O)C1CCN(C(=O)c2ccc3c(c2)C(=O)N(c2ccccc2C)C3=O)CC1,10,-10,1,nt,85*,1
Oc1ccc(Br)cc1C=Nc1ccc(Cl)cc1,1,-1,2,nt,-17,-1
CC(=O)N/C(=C\c1ccccc1)C(=O)OCC(=O)NC(=O)c1ccccc1,15,-15,0,nt,-8,7
Cc1ccc(-c2nc(CSCC(=O)NCc3cccnc3)c(C)o2)cc1,-13,13,0,0,58*,-16
Cc1ccc(S(=O)(=O)Nc2ccc3c(c2)CC(=O)N([C@@H](C)CO)C[C@@H](C)[C@H](CN(C)Cc2ccc(Oc4ccccc4)cc2)O3)cc1,nt,nt,nt,3,73*[16.7 µM],nt
CCCCC(CCC(=O)O)(C(=O)OCC)c1csc(Nc2ccccc2)n1 (centres undefined),13,-13,1,-4,nt,3
CO[C@H]1CN(C)C(=O)c2cc(NC(=O)NC(C)C)ccc2OC[C@H](C)N(C(=O)NC(C)C)C[C@@H]1C,nt,nt,nt,0,23[16.7 µM],nt
CC(C)NC(=O)NCC[C@@H]1CC[C@@H](NC(=O)CCN2CCCCC2)[C@H](CO)O1,nt,nt,nt,-1,nt,nt
COc1ccc2c(c1)c1ccc3c(c1n2C)C(=O)C=CC3=O,-75,?,28*,3,-231,8
CCCCN1CC(COCc2ccccc2)Oc2cccc(Oc3ccc(OC)cc3)c2S1(=O)=O (centres undefined),-38,38,-3,-1,11,7
Cc1ccccc1C(=O)Nc1ccccc1,4,-4,1,-3,nt,6
O=C(NC(Cc1ccccc1)C(=O)NC(Cc1ccccc1)C(=O)O)c1ccccc1 (centres undefined),6,-6,1,-2,-10,-9
C=CCN1C(=O)C(CC(=O)Nc2ccccc2F)S/C1=N\c1nccs1 (centres undefined),-84,84*,-1,1,23,-1
COCCNC(=O)C[C@@H]1C[C@H]2c3cc(N(C)C)ccc3O[C@H]2[C@@H](CO)O1,nt,nt,nt,-3,65*[16.7 µM],nt
COc1ccc(NC(=O)c2cc(-c3ccccc3)nc3c2cnn3C(C)C)cc1,-82,82*,0,-2,11,4
O=C(CCC(=O)N1CCN(S(=O)(=O)c2ccc3ccccc3c2)CC1)Nc1cc(Cl)cc(Cl)c1,41,-41,9,nt,85*,3
C[C@H]1CN([C@@H](C)CO)C(=O)c2cccc(NS(=O)(=O)c3ccccc3)c2O[C@H]1CN(C)S(=O)(=O)c1ccc(Cl)cc1,nt,nt,nt,5,2[16.7 µM],nt
C[C@@H]1CCCCO[C@H](CN(C)S(=O)(=O)c2ccccc2)[C@H](C)CN([C@@H](C)CO)C(=O)c2cc(NC(=O)c3ccncc3)ccc2O1,nt,nt,nt,-1,-23[16.7 µM],nt
Nc1ccc(O)cc1C(=O)OCC(=O)c1ccc(C2CCCCC2)cc1,-2,2,3,nt,84*,0
C/C(=N\NC(=O)c1c(Br)c(C)nn1C)c1ccc(NC(=O)C(C)Oc2ccc(Cl)cc2C)cc1 (centres undefined),-76,76*,-2,-10,nt,-12
COC(=O)C(C)N(C(=O)c1cccc2ccccc12)c1c(C)cccc1C (centres undefined),8,-8,-3,nt,78*,-12
CCN(C[C@H]1N[C@@](CC)(C(=O)OC)[C@H]2C(=O)N(Cc3ccccc3)C(=O)[C@@H]12)S(=O)(=O)c1ccc(C(C)(C)C)cc1,-9,9,-8,-9,58*,-1
CO[C@@H]1CN(C)C(=O)c2ccc(NC(C)=O)cc2OC[C@H](C)N(C(=O)Cc2ccccn2)C[C@H]1C,nt,nt,nt,0,40[16.7 µM],nt
Cn1c(=O)[nH]c(=O)c2c1nc(SCC(N)=O)n2Cc1cccc(Br)c1,-2,2,27*,1,13,0
CCC(=O)N1C[C@@H](O)COC[C@H]2O[C@@H](CC(=O)N3CCCCC3)CC[C@@H]21,nt,nt,nt,1,-9[16.7 µM],nt
SMILES,SR-BI uptake up,SR-BI DiI inh,Glyco luc inh,PglD inh,HIV Env fusion,Rtt109 HAT inh
C[C@@H]1CN([C@@H](C)CO)C(=O)Cc2cc(NC(=O)Cn3cnnn3)ccc2O[C@@H]1CN(C)Cc1ccc2c(c1)OCO2,nt,nt,nt,1,-3[16.7 µM],nt
OCCCN=C1CCCc2c1[nH]c1ccc(Cl)cc21,13,-13,-2,nt,57*,-3
CN1C(=O)c2cc(NC(=O)C3CCOCC3)ccc2OC[C@@H]2O[C@H](CC(=O)NCC3CC3)CC[C@@H]21,nt,nt,nt,-2,2[16.7 µM],nt
Cc1ccccc1-c1ccc2c(c1)O[C@@H](CN(C)C(=O)Nc1ccc(F)cc1)[C@@H](C)CN([C@@H](C)CO)S2(=O)=O,nt,nt,nt,-4,-33[16.7 µM],nt
COc1ccc(NC(=O)/C=C/c2cc(Br)ccc2OC)cc1,-74,74*,-2,0,nt,-4
CN1[C@@H]2c3ccc(C4=CCCCC4)c(=O)n3C[C@H]1[C@H](CO)[C@H]2C(=O)NCc1cc(F)cc(F)c1,nt,nt,nt,-1,6[16.7 µM],nt
COc1ccc(C2/C=C\CN(C(=O)C3CC3)[C@H](Cc3ccccc3)C(=O)N2Cc2ccc(F)cc2)cc1 (some centres undefined),-21,21,-4,-3,nt,-1
C[C@H](CO)N1C[C@H](C)[C@@H](CN(C)S(=O)(=O)c2cn(C)cn2)Oc2c(NC(=O)C3CCOCC3)cccc2C1=O,nt,nt,nt,-3,nt,nt
Cc1noc(C)c1S(=O)(=O)N(C)C[C@@H]1Oc2ccc(NS(=O)(=O)c3ccccc3)cc2C(=O)N([C@@H](C)CO)C[C@@H]1C,nt,nt,nt,-3,-2[16.7 µM],nt
O=C(C1CCN(c2nnc(-n3cccc3)s2)CC1)N1CCN(c2cccc(C(F)(F)F)c2)CC1,-72,72*,0,1,nt,1
CCOc1nc(Nc2ccc(OC)c(Cl)c2)nc(N2CCN(c3ccc(OC)cc3)CC2)n1,-79,79*,1,1,nt,8
Cc1cc2c3c(c1)C1(SCC(=O)N1c1ccc(F)cc1)C(=O)N3C(C)(C)CC2C (centres undefined),-3,3,-7,-1,69*,14
COc1cccc(NC(=O)NC2CCN(Cc3nnnn3Cc3ccc4c(c3)OCO4)CC2)c1,-30,30,0,-4,7,4
CC(C)c1ccc(N(C(=O)c2ccco2)C(C(=O)NC2CCCC2)c2ccncc2)cc1 (centres undefined),8,-8,0,-3,62*,23
C[C@H](CO)N1C[C@H](C)[C@H](CN(C)Cc2ccc(Cl)c(Cl)c2)Oc2c(NC(=O)c3ccncc3)cccc2C1=O,nt,nt,nt,2,-8[16.7 µM],nt
COCCN(C(=O)COC(=O)c1ccc2c(c1)OCCO2)c1c(N)n(Cc2ccccc2)c(=O)[nH]c1=O,6,-6,2,nt,nt,5
CS(=O)(=O)Nc1ccc2c(c1)[C@@H]1C[C@H](CC(=O)NCC(F)(F)F)O[C@@H](CO)[C@@H]1O2,nt,nt,nt,6,-11[16.7 µM],nt
Cc1ccc(S(=O)(=O)[N-]c2nc3ccccc3nc2-n2cc[n+](Cc3ccccc3)c2)cc1,13,-13,43*,2,-103,9
CO[C@@H]1CN(C)C(=O)c2cc(NS(=O)(=O)c3cn(C)cn3)ccc2OC[C@@H](C)N(Cc2ccc(C(F)(F)F)cc2)C[C@H]1C,nt,nt,nt,-1,88*[16.7 µM],nt
Nc1cc(C(=O)OCC(=O)N2CCCC2=O)ccc1Cl,-7,7,2,-6,66*,-3
